Rows were chosen to be rich in hits. Some 1.6% of all compounds tested hit in one or more screens of this group.
SKN-1 inh – C. elegans SKN-1 inhibition | C. elegans VP596 Pgst-4::GFP/RFP ratio, acrylamide-induced, 24 h | inhibition, % at 21.8 µM | 360,000 tested, 0.49% active | AID 624304;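 active means interference check ratio from 0.5 to 1.5 plus GFP to RFP signal ratio inhibition reaching or exceeding a fixed threshold, cut at about 30% in these data, passing the limit was not always enough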
Rin1 Abl inh – human Rin1-Abl interaction inhibition; P00519+Q13671; TR-FRET Rin1/Abl binding, biochemical; inhibition, % at 7.35 µM; 360,000 tested, 0.4% active; AID 588664; in the data active means inhibition above about 5%, passing the limit was not always enough
TbMetRS inhib – Trypanosoma brucei MetRS inhibition | purified T. brucei MetRS, ATP depletion, Kinase-Glo luminescence | inhibition, % at 11.9 µM | 360,000 tested, 0.4% active | AID 624268;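 active means inhibition above a per-plate cutoff of the control wells' mean inhibition plus 3 SD, cut at about 5.5% in these data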;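 further: 0% = DMSO wells median and 100% = median of wells with control inhibitor compound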
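Dosing: 11.9 µM compound single dose, 0.9% DMSO; Assay system: purified T. brucei MetRS enzyme; Measured by: Kinase-Glo luciferase luminescence reporting remaining unconsumed ATP; Schedule: 15 min plus 2 h at 25 °C.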
Arrestin-AP2 inh – blocks beta-arrestin peptide binding to AP2 adaptin | 340,000 tested, 0.31% active | inhibition, % at 10 µM | AID 504490 | FITC-arrestin peptide / GST-AP2 beads, flow cytometry; AP2 beta2 appendage carries R879A mutation;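 active means inhibition above a set limit, near 3 SD of compounds lacking own fluorescence, cut at about 54% in these data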;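 further: plate controls were DMSO wells for no effect and 5 µM unlabelled arrestin peptide for full effect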
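system = GST-tagged AP2 beta2-adaptin appendage (R879A) on 4 µm glutathione beads | reagent = FITC-labelled arrestin peptide probe, 50 nM final | schedule = compound with beads 12 min RT, then probe 1 h RT | signal = HyperCyt-sampled flow cytometry, FL1 channel, ex 488/em 535 nm | read-out = percent response from loss of bead-bound FITC fluorescence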
MT1-MMP act inh – inhibitors of human MT1-MMP activation | P50281 | HT1080 RFP-PRO-GFP cells, GFP/RFP ratio fluorescence, overnight; percent of plate control window, DMSO zero | GFP/RFP ratio change, % at 20 µM | 360,000 tested, 0.061% active | AID 651647;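 active means GFP/RFP ratio change of at least 30% with cell ATP level not reduced by more than half and red fluorescence within 50% of control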
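Test system: HT1080 cells expressing an RFP-PRO-GFP fluorescent reporter construct / Compound dosing: single-point 20 µM compound, 1% DMSO / Schedule: cells overnight before dosing, compound overnight, 37 °C, 5% CO2 / Evaluation: GFP/RFP fluorescence ratio / Control set: DMSO and RFP-L50D-GFP cell wells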
Arr AP2 CP1 – inhibitors of human beta-arrestin and AP2 interaction; inhibition, % at 10 µM; AID 504908; GST-AP2 beads, FITC arrestin peptide binding, flow cytometry; GST-fused beta2-adaptin appendage, R879A mutant; 1,300 tested, 2% active; shares compounds with Arrestin-AP2 inh;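 active means inhibition above a set limit, roughly 3 SD of non-fluorescent compound noise, cut at about 38% in these data; inactive means inhibition at or below that limit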;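 further: loss of bead fluorescence from 50 nM FITC arrestin peptide bound to appendage; 0% = negative control wells and 100% = excess unlabelled arrestin peptide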
Target sequence (P63010 whole entry, looked up, the tested form may be a part, one chain of several): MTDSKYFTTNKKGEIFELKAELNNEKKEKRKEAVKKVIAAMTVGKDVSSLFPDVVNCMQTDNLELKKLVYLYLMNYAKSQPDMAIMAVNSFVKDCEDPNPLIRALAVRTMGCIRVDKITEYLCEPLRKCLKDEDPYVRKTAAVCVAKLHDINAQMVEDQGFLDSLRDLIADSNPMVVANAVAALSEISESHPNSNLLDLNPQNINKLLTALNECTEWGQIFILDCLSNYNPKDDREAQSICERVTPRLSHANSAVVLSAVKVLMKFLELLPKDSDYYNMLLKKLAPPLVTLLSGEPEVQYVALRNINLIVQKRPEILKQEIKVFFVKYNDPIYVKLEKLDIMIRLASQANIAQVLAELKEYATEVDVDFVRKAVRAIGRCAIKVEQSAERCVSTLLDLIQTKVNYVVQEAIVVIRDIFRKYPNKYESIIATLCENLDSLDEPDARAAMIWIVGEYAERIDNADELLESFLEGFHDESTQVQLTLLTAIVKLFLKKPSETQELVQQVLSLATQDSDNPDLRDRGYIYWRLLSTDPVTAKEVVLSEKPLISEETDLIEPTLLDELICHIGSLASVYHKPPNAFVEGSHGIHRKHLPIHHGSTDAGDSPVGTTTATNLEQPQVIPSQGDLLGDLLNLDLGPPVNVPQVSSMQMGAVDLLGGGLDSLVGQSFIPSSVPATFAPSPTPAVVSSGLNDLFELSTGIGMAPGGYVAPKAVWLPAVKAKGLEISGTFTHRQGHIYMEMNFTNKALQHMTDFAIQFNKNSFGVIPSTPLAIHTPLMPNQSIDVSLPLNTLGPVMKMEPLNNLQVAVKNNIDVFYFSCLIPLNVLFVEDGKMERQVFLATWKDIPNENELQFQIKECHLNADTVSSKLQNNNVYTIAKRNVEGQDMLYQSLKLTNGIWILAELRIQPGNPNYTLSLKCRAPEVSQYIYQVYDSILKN
GST GSH counter – GST-GSH bead binding interference, counter-screen. shares compounds with Arrestin-AP2 inh. GST-fluorescein binding to GSH beads, fluorescence. inhibition, % at 10 µM. 1,300 tested, 2% active. AID 588338;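 active means inhibition above 50%, about 3 SD of the inhibition seen with non-fluorescent compounds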;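 further: fluorescein maleimide labelled GST captured on 4 micron glutathione beads; higher means more loss of bead fluorescence from quenching or blocked binding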
* hit, by the source's call; . = no result shown.

SMILES	SKN-1 inh	Rin1 Abl inh	TbMetRS inhib	Arrestin-AP2 inh	MT1-MMP act inh	Arr AP2 CP1	GST GSH counter
O=C(NC1CC2CCCC(C1)N2C(=S)NCCc1ccccc1)C1CC1 (stereo not given)	-5	1	1	56*	0	-2	-3
Cc1ccc(Cc2ccc(C(=O)NNC(N)=S)o2)cc1	4	6	0	59*	4	-8	-2
CC1(C(=O)NS(=O)(=O)c2ccc(F)cc2F)CCN1C(=O)c1ccc(C2CCCCC2)cc1 (stereo not given)	0	-1	0	.	0	.	.
O=C(Nc1c(-c2ccccc2)[nH][nH]c1=O)c1cccs1	3	.	1	.	-2	.	.
CCn1c(O)c2ccc(C(=O)N=NC(=O)c3ccccc3)cc2c1O	6	-1	0	58*	1	13	-5
CSc1ccccc1C(=O)Nc1ccc(C)c(C)c1	9	5	-1	54*	2	-9	-8
O=C(CNC(=O)c1ccc(Br)cc1)Nc1ccc2c(c1)CCC2	-4	0	0	54*	-3	12	3
Cc1cc(OCC(O)CN2C(C)CCCC2C)ccc1C(C)C (stereo not given)	5	4	-1	54*	-3	1	-3
Cc1cccc(N/N=C(\C(N)=O)C2=NC(C)(C)Cc3ccccc32)c1	6	-2	0	55*	-3	19	0
CCOC(=O)C1=C[C@@H](C(C)(C)C)N(S(=O)(=O)c2ccc(C)cc2)[C@H]1c1cccc(Cl)c1	20	2	0	.	-11	.	.
COC(=O)c1ccc(CNC(=O)CC[C@H]2O[C@@H](n3cc(C)c(=O)[nH]c3=O)C[C@@H]2O)cc1	-2	2	-1	.	2	.	.
CCOc1ccc(-n2cc(C(=O)N3CCC(C)CC3)c3cc(OC)c(OC)cc3c2=O)cc1	-19	0	-1	56*	0	-15	-14
O=C(Oc1ccc2ccc(=O)oc2c1)N1CCOCC1	-24	1	-1	55*	-2	1	-9
Cc1ccccc1N(C(=O)c1snc(C(N)=O)c1N)C(C(=O)NCc1ccccc1)c1ccc(O)cc1 (stereo not given)	9	0	0	-2	-11	.	.
Cc1noc(C)c1S(=O)(=O)NC(=O)C1(C)CCN1C(=O)c1ccc(C2CCCCC2)cc1 (stereo not given)	9	-2	0	.	-4	.	.
COc1ccccc1N1CCN(C(=O)COc2cccc(C)c2C)CC1	-4	2	0	61*	4	-10	-2
Cc1ccc(NC(=O)CS(=O)CC(=O)Nc2ccc(N3CCOCC3)cc2)cc1Cl (stereo not given)	11	4	0	8	3	.	.
c1ccc(Nc2cccc(Nc3ccccc3)n2)cc1	-4	0	0	61*	-27	20	6
O=C(CSc1ccc(-c2nc3ccccc3[nH]2)cn1)Nc1ccc2c(c1)OCCO2	10	-1	2	7	8	.	.
CCOC(=O)C1=C(COC(=O)COc2ccc(C(=O)CC)cc2)NC(=O)NC1C (stereo not given)	-7	2	-1	15	4	-14	-1
C/C(=N\NC(=O)CNc1ccc(F)cc1)c1cc2ccccc2o1	2	-2	-1	64*	5	11	0
O=C(c1ccccc1CCc1ccccc1)N1CCN(c2ccccn2)CC1	-4	3	0	84*	-6	-8	-1
CCOC(=O)C1CCN(c2cc3c(cc2NC(=O)c2ccccc2)n(C)c(=O)n3C)CC1	-11	-1	0	11	-6	18	-2
O=C(Nc1cc(Cl)ccc1Oc1ccccc1)c1ccc(F)cc1	11	3	0	61*	2	-8	-10
Cc1ccc(C2=C(c3ccc([N+](=O)[O-])cc3)C(=O)OC2)cc1C	-2	2	-1	54*	-6	-5	0
SMILES	SKN-1 inh	Rin1 Abl inh	TbMetRS inhib	Arrestin-AP2 inh	MT1-MMP act inh	Arr AP2 CP1	GST GSH counter
Cc1ccc(C(=O)N2CCC(C(=O)c3ccc(F)cc3)CC2)cc1	-10	-2	-1	58*	1	0	-5
CC(C)c1ccc(NC2CCCN(C(=O)CN3CCCCC3=O)C2)cc1 (stereo not given)	3	-3	0	.	-1	.	.
Cc1ccc(-c2nn(-c3ccccc3)cc2C(=O)N2CCN(c3ccccn3)CC2)cc1	-4	-2	0	57*	-3	13	-5
OC1COC(c2ccccc2)OC1C1OC(c2ccccc2)OCC1O (stereo not given)	11	0	-3	7	5	.	.
Oc1ccc(C(=Nc2ccccc2)c2ccccc2)c(O)c1	-12	3	0	32	-6	.	.
COc1ccc(CN(C)C(=O)c2cc(S(=O)(=O)N3CCOCC3)ccc2N2CCCC2)cc1	-8	4	0	6	-5	-2	-4
CCOc1ccc(CCNC(=O)CN(C)S(=O)(=O)c2cccc3nsnc23)cc1OCC	8	-5	-1	-6	3	.	.
CCOC(=O)C1=CCN(S(=O)(=O)c2ccc(Cl)cc2)C1c1ccc(C)cc1 (stereo not given)	5	3	-1	.	-2	.	.
CC(CC(=O)c1ccc(F)cc1)N1CCN(c2ccccc2)CC1 (stereo not given)	5	2	0	3	-3	.	.
CS(=O)(=O)NNC(=O)c1cc2cc3ccccc3nc2s1	6	1	-1	-14	6	.	.
C/C(=N\NC(=O)c1ccc(CSc2nncn2C)cc1)c1ccc2ccccc2c1	6	-2	0	55*	9	4	-3
CCn1ncc(Cl)c1C(=O)Nc1cc([N+](=O)[O-])ccc1OC	-7	3	-1	106*	-1	-2	14
CCN1/C(=C2\SC(=S)N(Cc3ccccc3)C2=O)Sc2ccccc21	13	-2	-1	107*	-4	9	-6
Cc1c(C(=O)NC(C)C)oc2c1-c1[nH]ncc1CC2	2	0	0	104*	5	12	7
COc1cccc(C(C(=O)NCc2ccccc2)N2CCN(c3cccc(C)c3C)CC2)c1OC (stereo not given)	-2	.	-1	.	-1	.	.
CC(C)C[C@@H](CN)NC(=O)c1nc[nH]c1C(=O)N[C@@H](C)C(=O)CNC[C@H](C)NC(=O)c1nc[nH]c1C(=O)N[C@@H](C)C(=O)O	5	1	1	8	0	.	.
O=C1NC[C@H](CCCCN2C[C@H](Cc3ccccc3)N(CCC3CCCCC3)C(=O)C2=O)N(CCc2ccccc2)C1=O	6	.	0	.	-2	.	.
COc1cc(C(=O)Nc2nc3ccc(S(C)(=O)=O)cc3s2)cc(OC)c1C	2	-9	0	-1	2	.	.
